This is an account of results in ChEMBL document CHEMBL1629511, “Naphthylchalcones induce apoptosis and caspase activation in a leukemia cell line: The relationship between mitochondrial damage, oxidative stress, and cell death” (Bioorg Med Chem, 2010).

Test [1] concerns L1210. Put plainly: Induction of apoptosis in mouse L1210 cells assessed as increase in GSH level at IC50 concentration measured after 24 hrs. It counts as functional, cell-based. Put shortly: (§1)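 Homogenates came from 3 × 10⁶ L1210 cells after 24 h treatment (phosphate/NaCl/Triton lysis, sonication, 10,000 rpm spin). Total glutathione was measured by the glutathione reductase recycling method (50 µg protein, 75 µM DTNB, 120 µM NADPH, 4 U/ml GR) at 405 nm against a GSH standard. GSSG = (TG − GSH)/2. Values were protein-normalized and given as % of control.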

The subject of test [2] is L1210. In words: Induction of apoptosis in mouse L1210 cells assessed as increase in GSSG level at IC50 concentration measured after 24 hrs. It counts as functional, cell-based. The gist of the method:
as §1

The subject of test [3] is L1210. In words: Cytotoxicity against mouse L1210 cells after 48 hrs by MTT assay. Particulars: L1210, 48 h. It counts as functional, cell-based. Put shortly: (§2)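 MTT assay on L1210 or CEM cells grown in DMEM with 10% heat-inactivated FBS. Cells were seeded at 1 × 10⁵/well for 24 h or 5 × 10⁴/well for 48 h, in triplicate, with 1–100 µM compound (DMSO ≤1%). MTT was added for 2 h at 37 °C, formazan dissolved in DMSO, and A540 read. IC50 came from a Hill concentration–response fit.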

In test [4] the test system is L1210. Put plainly: Induction of apoptosis in mouse L1210 cells assessed as DNA fragmentation at IC50 concentration after 24 hrs by agarose gel electrophoresis analysis. In kind it is functional, cell-based. The gist of the method: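 3 × 10⁶ L1210 cells were treated for 24 h, washed with cold PBS, then lysed in EDTA/Tris pH 8.0/NP-40/proteinase K buffer at 50 °C for 2 h. DNA was ethanol-precipitated, washed, treated with RNase A at 37 °C for 1 h and resolved by agarose gel electrophoresis beside a size standard.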

Test [5] has as its system L1210. In words: Induction of apoptosis in mouse L1210 cells assessed as decrease in intracellular ATP concentration at IC50 concentration measured up to 24 hrs. In kind it is functional, cell-based. Put shortly:
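Intracellular ATP: 1 × 10⁶ L1210 cells were treated for up to 24 h. Extracts were made in 1.25% trichloroacetic acid, kept on ice 30 min, neutralized with 1 M Tris–acetate pH 7.5 and centrifuged. Luciferin–luciferase bioluminescence was read and normalized to the cell death percentage over the incubation.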

The test system of test [6] is L1210. Put plainly: Induction of apoptosis in mouse L1210 cells assessed as increase in glutathione reductase activity at IC50 concentration measured after 24 hrs. It counts as functional, cell-based.
Test [7] deals with CCRF-CEM. In words: Cytotoxicity against human CEM cells after 48 hrs by MTT assay. In kind it is functional, cell-based. Put shortly: as §2
On the technique in general: Tetrazolium assays rely on reduction of a dye to a coloured formazan, in cell work by metabolically active cells.

For test [8], the system named is CCRF-CEM. In words: Cytotoxicity against human CEM cells after 24 hrs by MTT assay. In kind it is functional, cell-based. Put shortly:
as §2

The test system of test [9] is L1210. In words: Induction of apoptosis in mouse L1210 cells assessed as increase in caspase 3 activity at IC50 concentration after 2 to 4 hrs. It counts as functional, cell-based. The gist of the method: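 3 × 10⁶ L1210 cells were treated for 2 or 4 h at 37 °C, then lysed in HEPES pH 7.4 buffer with protease inhibitors, CHAPS and DTT. Extract (50 µg protein) was incubated with 10 µM Ac-DEVD-AMC for 2 h at 37 °C. AMC fluorescence was read at ex 380/em 465 nm, blank-subtracted, and expressed per hour per µg protein (Lowry).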

Test [10] relates to L1210. Put plainly: Cytotoxicity against mouse L1210 cells after 24 hrs by MTT assay in presence of catalase. It counts as functional, cell-based. Particulars: L1210, 24 h. Put shortly:
(§3)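 L1210 cells at 1 × 10⁵/well were exposed for 24 h to 1–100 µM compound together with catalase 5000 U/ml, SOD 250 U/ml or Trolox 200 µM. Additive-only controls were run in parallel. Viability was read by MTT (2 h, formazan in DMSO, A540) in triplicate.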

Test [11] relates to L1210. In words: Cytotoxicity against mouse L1210 cells after 24 hrs by MTT assay in presence of Trolox. In kind it is functional, cell-based. The note with it: L1210, 24 h. Put shortly: as §3
Test [12] has as its system CCRF-CEM. Put plainly: Cytotoxicity against human CEM cells after 72 hrs by MTT assay. In kind it is functional, cell-based.
Test [13] concerns L1210. In words: Induction of lipid peroxidation in mouse L1210 cells at IC50 concentration after 24 hrs by TBARS method. It counts as functional, cell-based. The gist of the method:
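Homogenates came from 4 × 10⁶ L1210 cells after 24 h treatment. 400 µg protein was mixed with 60 mM Tris–HCl pH 7.4, 0.1 mM DPTA, TCA and 0.73% TBA, boiled 2 h, cooled and centrifuged. A535 was converted to nmol TBARS per µg protein using the MDA extinction coefficient.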

Test [14] concerns L1210. In words: Induction of apoptosis in mouse L1210 cells assessed as increase in glutathione peroxidase activity at IC50 concentration measured after 24 hrs. In kind it is functional, cell-based. Put shortly: (§4)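 Homogenates came from 6 × 10⁶ L1210 cells after 24 h treatment. GPx was measured with 150 µg protein as NADPH loss at 340 nm. Catalase followed Aebi with 60 µg protein. GST was measured as the GSH–CDNB conjugate at 340 nm. Activities were protein-normalized and given as % of control.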

Test [15] deals with L1210. In words: Induction of apoptosis in mouse L1210 cells assessed as increase in glutathione S-transferase activity at IC50 concentration measured after 24 hrs. It counts as functional, cell-based. Put shortly: as §4
Test [16] relates to L1210. In words: Cytotoxicity against mouse L1210 cells after 24 hrs by MTT assay. It counts as functional, cell-based. Particulars: L1210, 24 h. The gist of the method:
as §2

In test [17] the test system is L1210. In words: Cytotoxicity against mouse L1210 cells after 24 hrs by MTT assay in presence of superoxide dismutase. In kind it is functional, cell-based. The note with it: L1210, 24 h. The gist of the method: as §3
Test [18] has as its system L1210. Put plainly: Induction of ROS production in mouse L1210 cells at IC50 concentration after 4 hrs.
In test [19] the test system is L1210. In words: Induction of apoptosis in mouse L1210 cells assessed as increase in catalase activity at IC50 concentration measured after 24 hrs. In kind it is functional, cell-based. The gist of the method:
as §4

The subject of test [20] is L1210. Put plainly: Cytotoxicity against mouse L1210 cells after 72 hrs by MTT assay. It counts as functional, cell-based. The note with it: L1210, 72 h.
Test [21] concerns L1210. In words: Induction of apoptosis in mouse L1210 cells assessed as decrease in mitochondrial membrane potential at IC50 concentration after 4 hrs using JC-1 staining by spectrofluorimetric analysis. It counts as functional, cell-based. The gist of the method: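 L1210 cells at 5 × 10⁵/well were treated for 4 h, then stained with JC-1 (10 µg/ml) for 20 min at 37 °C, washed and resuspended in PBS. Fluorescence was read with excitation at 488 nm and emission at 590/527 nm. The red/green ratio is expressed relative to control (100%).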

The test system of test [22] is L1210. Put plainly: Induction of apoptosis in mouse L1210 cells assessed as increase in total glutathione level at IC50 concentration measured after 24 hrs. It counts as functional, cell-based. Put shortly: as §1

Active and inactive are the calls of the source. The calls are words filed in the database; no cut-off is given here.

A word on the IC50: it is the concentration that gives 50% inhibition. As to `O=C(/C=C/c1ccccc1)c1ccc2ccccc2c1`, the result in the test on L1210 [1], in the test on L1210 [2], in the test on L1210 [4], with L1210 [5], with L1210 [6] and with L1210 [9] was Active. The outcome in the test with L1210 [13], in the test with L1210 [14], with L1210 [15], in the test on L1210 [18] and in the test on L1210 [22] was Active. The concentration for half-maximal inhibition (IC50) is 20 µM in the test on L1210 [3]; 14 µM with CCRF-CEM [7]; 12 µM in the test with CCRF-CEM [8]; 58 µM with L1210 [10]; 39 µM in the test on L1210 [11]; 5 µM with CCRF-CEM [12]. Besides, the IC50 in the test on L1210 [16] was 37 µM; in the test with L1210 [17], 31 µM; in the test with L1210 [20] it was 17 µM. In addition, the result in the test with L1210 [19] and with L1210 [21] was inactive.
Take `O=C(/C=C/c1cccc(Cl)c1)c1ccc2ccccc2c1`: the result in the test on L1210 [1] and in the test with L1210 [19] was inactive. The result in the test with L1210 [2], in the test with L1210 [4], with L1210 [5], with L1210 [6], in the test on L1210 [9] and with L1210 [13] was Active. The result with L1210 [14], in the test with L1210 [15], in the test on L1210 [18], with L1210 [21] and with L1210 [22] was Active. Besides, the IC50 amounted to 23 µM in the test with L1210 [3]; 12 µM in the test with CCRF-CEM [7]; 11 µM with CCRF-CEM [8]; 51 µM in the test with L1210 [10]; 34 µM with L1210 [11]; 6 µM in the test with CCRF-CEM [12]. For the same compound, the results for the IC50 in the test with L1210 [16], in the test with L1210 [17] and in the test on L1210 [20] were 38 µM, 30 µM and 10 µM, respectively.
As for `O=C(/C=C/c1cccc([N+](=O)[O-])c1)c1ccc2ccccc2c1`, the result with L1210 [1] and with L1210 [19] was inactive. For the same compound, the result with L1210 [2], with L1210 [4], with L1210 [5], in the test with L1210 [6], in the test with L1210 [9] and in the test on L1210 [13] was Active. Moreover, the result in the test with L1210 [14], in the test with L1210 [15], in the test on L1210 [18], with L1210 [21] and in the test on L1210 [22] was Active. The IC50 in the test with L1210 [3] came to 13 µM; in the test with CCRF-CEM [7], 11 µM; in the test with CCRF-CEM [8], 11 µM; in the test on L1210 [10] it was 45 µM; in the test with L1210 [11] it was 20 µM; with CCRF-CEM [12], 4 µM. Besides, the IC50 amounted to 24 µM with L1210 [16], 20 µM in the test on L1210 [17] and 14 µM in the test on L1210 [20].
